Measured values from different studies.
Lines come from different studies, so protocols differ.
Cell line: MDA-MB-468
Observed: cell growth or viability

| Structure (SMILES) | method | tested at | time | endpoint | result |
| --- | --- | --- | --- | --- | --- |
| c1csc(-c2c3ccccc3cc3c2ccc2ccccc23)c1 | MTT | – | – | IC50 | 34 µM |
| CCc1ccc(N2NC(=O)/C(=C/c3ccc(-c4ccc(S(=O)(=O)Nc5nccs5)cc4)o3)C2=O)cc1 | MTT | – | 72 h | IC50 | 73.5 µM |
| COc1ccc(C(=O)/C=C/c2cccc(Br)c2)cc1S(N)(=O)=O | SRB | 10 µM | – | inhibition | 154% |
| Cc1cc(NCCCCCCCNc2cc(C)nc3cc(N)ccc23)c2ccc(N)cc2n1 | MTT | – | 96 h | IC50 | 16 µM |
| Cc1ncsc1-c1ccc(CNC(=O)[C@@H]2C[C@@H](O)CN2C(=O)[C@@H](NC(=O)CCCCCCCCCC(=O)N2CCN(CC[C@H](NC(=O)C3(N)CCN(c4ncnc5[nH]ccc45)CC3)c3ccc(Cl)cc3)CC2)C(C)(C)C)cc1 | – | – | 72 h | GI50 | 0.49 µM |
| Cc1cc(NS(=O)(=O)c2ccc(NC(=O)COc3ccc(C(C)(C)c4ccccc4)cc3)cc2)nc(C)n1 | MTT | – | 48 h | IC50 | 44.3 µM |
| NC1(C(=O)N[C@@H](CCO)c2ccc(Cl)cc2)CCN(c2ncnc3[nH]ccc23)CC1 | – | – | 72 h | GI50 | > 8 µM |
| COc1cc(-c2ccc(-c3ccc(C(=N)N)nc3)s2)cc(OC)c1OC | SRB | – | – | GI50 | 1.74 µM |
| COc1ccc(C(=O)/C=C/c2ccc(Cl)c(Cl)c2)cc1S(N)(=O)=O | SRB | 10 µM | – | inhibition | 119% |
| Cc1cc(NCCCCCCCCNc2cc(C)nc3cc(N)ccc23)c2ccc(N)cc2n1 | MTT | – | – | IC50 | 5.1 µM |
| CC(=O)c1c(C)c2cnc(Nc3ccc(N4CCNCC4)cn3)nc2n(C2CCCC2)c1=O | resazurin | – | – | GI50 | 7.5 µM |
| COc1ccc(-c2ccc(-c3ccc(C(=N)N)nc3)s2)cc1Cl | SRB | – | – | GI50 | 1.74 µM |
